# Results of several laboratories.
# PTGS2: Prostaglandin G/H synthase 2 (PTGS2, Homo sapiens, UniProt P35354)
# DYRK1B: Dual specificity tyrosine-phosphorylation-regulated kinase 1B (DYRK1B, Homo sapiens, UniProt Q9Y463)
SMILES,target,observed,mode,technique,tested at,endpoint,value
O=c1cc(-c2ccc(O)cc2)oc2cc(O)cc(O)c12,PTGS2,enzyme activity,inhibitor,,0.49 µg/mL,inhibition,16.4%
O=C(O)c1ccc2c(c1)nc(Nc1ccc(F)c(Cl)c1)c1ncncc12,DYRK1B,enzyme activity,inhibitor,radiometric,1 µM,remaining activity,60%
C[S+]([O-])c1ccc(-c2nc(-c3ccncc3)c(-c3ccc(F)cc3)[nH]2)cc1 (centres unmarked),"Bromodomain testis-specific protein, BD2 (BRDT, Homo sapiens, UniProt Q58F21)",thermal stability,,DSF,10 µM,ΔTm,0.59 °C
Cc1cc2c(cc1N1C(=O)c3cccc4c(Cl)ccc(c34)C1=O)n(C)c(=O)n2C,"Transcription intermediary factor 1-beta (TRIM28, Homo sapiens, UniProt Q13263)",thermal stability,,DSF,10 µM,ΔTm,0.3 °C
O=C(O)c1ccc(O)cc1,PTGS2,enzyme activity,inhibitor,,0.49 µg/mL,inhibition,19.4%
Cc1cnc(Nc2ccc(OCCN3CCCC3)cc2)nc1Nc1cccc(S(=O)(=O)NC(C)(C)C)c1,"Bromodomain testis-specific protein, BD1 (BRDT, Homo sapiens, UniProt Q58F21)",thermal stability,,DSF,10 µM,ΔTm,3.38 °C
O=C(O)c1ccc2c(c1)nc(Nc1cccc(F)c1)c1ccncc12,DYRK1B,enzyme activity,inhibitor,radiometric,1 µM,remaining activity,13%
NS(=O)(=O)c1ccc(Nc2nc(-c3ccc(F)cc3)c3ccccc3n2)cc1,"CREB-binding protein (CREBBP, Homo sapiens, UniProt Q92793)",binding,,competition with immobilised ligand,1 µM,remaining binding,54%
